From ChEMBL document CHEMBL4024781, “Comprehensive Synthesis of Amino Acid-Derived Thiazole Peptidomimetic Analogues to Understand the Enigmatic Drug/Substrate-Binding Site of P-Glycoprotein” (J Med Chem, 2018)
pIC50: −log10 of the molar value.

Tests used:
[1] = Cytotoxicity in parental HEK293-pcDNA 3.1 transfected cells assessed as cell survival at 10 uM after 72 hrs by MTT assay; type: cell-based; settings: human, parental HEK293 cells transfected with pcDNA 3.1
Procedure, shortened: (§1)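 HEK293 cells stably transfected with empty pcDNA3.1 vector or ABCB1 vector, kept in DMEM with 10% FBS, 1% penicillin/streptomycin, and 2 mg/mL G418 at 37°C in 5% CO2. Cells were seeded at 5000/well, and after 24 h treated with test compound alone, diluted from 10 mM DMSO stocks into medium. After 72 h, viability was read by MTT (4 mg/mL, 4 h), with formazan dissolved in DMSO and absorbance read at 570 nm.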

P-gp (ABCB1) [2] = target: T1, P-gp (ABCB1) (Homo sapiens, UniProt P08183); assay: Activation of human P-gp expressed in high five insect cell membrane vesicles by measuring the vanadate-sensitive ATPase activity of P-gp at 0.05 uM preincubated for 5 mins in the presence of sodium orthovanadate measured after 20 mins by colorimetric method; settings: read-out: Activity
T1 sequence (P08183 whole entry): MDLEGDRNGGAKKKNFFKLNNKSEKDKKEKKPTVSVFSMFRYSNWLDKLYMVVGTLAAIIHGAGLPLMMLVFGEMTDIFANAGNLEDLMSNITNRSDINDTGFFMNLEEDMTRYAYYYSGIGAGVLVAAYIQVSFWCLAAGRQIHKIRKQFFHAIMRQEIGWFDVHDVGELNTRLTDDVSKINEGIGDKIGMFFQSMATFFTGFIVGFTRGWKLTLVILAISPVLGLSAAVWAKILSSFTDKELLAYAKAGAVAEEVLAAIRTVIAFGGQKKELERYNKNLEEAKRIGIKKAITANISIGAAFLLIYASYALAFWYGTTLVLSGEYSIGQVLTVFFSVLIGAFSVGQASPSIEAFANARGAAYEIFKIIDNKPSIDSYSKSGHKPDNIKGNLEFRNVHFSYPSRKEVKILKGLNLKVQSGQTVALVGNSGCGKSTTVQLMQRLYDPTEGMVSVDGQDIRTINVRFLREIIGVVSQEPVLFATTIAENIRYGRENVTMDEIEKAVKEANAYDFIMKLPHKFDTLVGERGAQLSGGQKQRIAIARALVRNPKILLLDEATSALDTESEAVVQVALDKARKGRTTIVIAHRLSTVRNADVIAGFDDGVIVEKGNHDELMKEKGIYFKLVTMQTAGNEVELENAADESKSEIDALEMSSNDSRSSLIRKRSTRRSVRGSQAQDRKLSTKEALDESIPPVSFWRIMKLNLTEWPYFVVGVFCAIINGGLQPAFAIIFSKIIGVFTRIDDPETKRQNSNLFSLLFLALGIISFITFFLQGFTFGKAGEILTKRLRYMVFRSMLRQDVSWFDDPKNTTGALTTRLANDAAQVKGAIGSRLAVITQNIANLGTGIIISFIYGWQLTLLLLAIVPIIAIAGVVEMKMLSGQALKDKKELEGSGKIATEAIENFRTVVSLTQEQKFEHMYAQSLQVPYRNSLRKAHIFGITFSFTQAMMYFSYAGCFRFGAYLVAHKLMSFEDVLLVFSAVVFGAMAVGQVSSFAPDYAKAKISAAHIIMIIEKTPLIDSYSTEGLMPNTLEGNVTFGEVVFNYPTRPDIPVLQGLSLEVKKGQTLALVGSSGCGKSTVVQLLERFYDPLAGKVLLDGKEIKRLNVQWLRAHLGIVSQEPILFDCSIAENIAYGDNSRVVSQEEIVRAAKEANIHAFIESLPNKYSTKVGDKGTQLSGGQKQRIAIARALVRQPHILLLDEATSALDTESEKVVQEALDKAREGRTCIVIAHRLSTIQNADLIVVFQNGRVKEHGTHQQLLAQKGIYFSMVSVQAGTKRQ

P-gp (ABCB1) [3] = target: T1, P-gp (ABCB1); assay: Activation of human P-gp expressed in high five insect cell membrane vesicles by measuring the vanadate-sensitive ATPase activity of P-gp at 0.5 uM preincubated for 5 mins in the presence of sodium orthovanadate measured after 20 mins by colorimetric method; settings: read-out: Activity
Cytochrome P450 3A4 = Cytochrome P450 3A4 (Homo sapiens, UniProt P08684); assay: Inhibition of CYP3A4 (unknown origin); type: ADME
Chain of Cytochrome P450 3A4 (P08684 whole entry): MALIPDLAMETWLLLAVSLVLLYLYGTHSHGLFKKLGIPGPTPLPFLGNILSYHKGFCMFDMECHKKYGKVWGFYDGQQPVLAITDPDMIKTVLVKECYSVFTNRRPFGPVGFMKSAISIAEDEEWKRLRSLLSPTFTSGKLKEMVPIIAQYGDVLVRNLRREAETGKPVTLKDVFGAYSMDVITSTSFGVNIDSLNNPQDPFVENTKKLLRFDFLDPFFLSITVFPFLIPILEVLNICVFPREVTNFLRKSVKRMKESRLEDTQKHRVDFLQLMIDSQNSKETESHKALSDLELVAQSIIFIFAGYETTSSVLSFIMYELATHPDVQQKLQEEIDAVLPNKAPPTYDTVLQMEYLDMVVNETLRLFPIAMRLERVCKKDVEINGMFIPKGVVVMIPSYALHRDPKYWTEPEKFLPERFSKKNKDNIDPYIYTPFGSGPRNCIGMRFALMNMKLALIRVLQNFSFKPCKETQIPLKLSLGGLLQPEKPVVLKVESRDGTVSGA

P-gp (ABCB1) [4] = target: T1, P-gp (ABCB1); assay: Activation of human P-gp expressed in high five insect cell membrane vesicles by measuring the vanadate-sensitive ATPase activity of P-gp at 2.5 uM preincubated for 5 mins in the presence of sodium orthovanadate measured after 20 mins by colorimetric method; settings: read-out: Activity
HEK293 = assay: Potentiation of paclitaxel-induced cytotoxicity against parental HEK293-pcDNA 3.1 transfected cells assessed as fold reduction in paclitaxel IC50 at 10 uM pre-incubated for 1 hr before paclitaxel addition and measured after 72 hrs by MTT assay; type: functional, Homo sapiens
Procedure, shortened: (§2)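 HEK293 cells stably transfected with ABCB1 or empty pcDNA3.1 vector, kept in G418. Seeded at 5000/well and grown 24 h, then given modulator at 10 μM for 1 h before serially diluted paclitaxel (up to 10 μM). MTT read at 570 nm after 72 h. Paclitaxel IC50 from four experiments in triplicate. Fold resistance = IC50 with modulator ÷ IC50 of paclitaxel alone in vector-control cells.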

[5] = Cytotoxicity in P-gp tranfected HEK293 cells assessed as cell survival at 10 uM after 72 hrs by MTT assay; type: ADME, cell-based; settings: human, P-gp transfected HEK293 cells; procedure, shortened: as §1
[6] = target: T2, ATP-dependent translocase ABCB1 (Homo sapiens, UniProt P08183); assay: Inhibition of human P-gp transfected in HEK293 cells assessed as potentiation of paclitaxel-induced cytotoxicity by measuring fold reduction in paclitaxel IC50 at 10 uM pre-incubated for 1 hr before paclitaxel addition and measured after 72 hrs by MTT assay; type: cell-based; settings: hek293, 72 h; procedure, shortened: as §2
T2 sequence (P08183 whole entry): as the sequence (P08183 whole entry) above

CYP3A4 [7] = target: T3, CYP3A4 (Homo sapiens, UniProt P08684); assay: Inhibition of CYP3A4 (unknown origin) at 50 uM by fluorescence based-vivid CYP450 green screening kit based assay; type: ADME
T3 sequence (P08684 whole entry): as the sequence (P08684 whole entry) above

[8] = target: T2, ATP-dependent translocase ABCB1; assay: Displacement of [125I]-IAAP from human P-gp expressed in high five insect cell membrane vesicles preincubated for 10 mins followed by photocrosslinking for 10 mins by exposing under UV light for 10 mins by SDS-PAGE based method
Procedure, shortened: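 Membrane vesicles from P-gp-expressing High Five insect cells (65–75 μg protein/100 μL) incubated with compound (0–5 or 0–10 μM) in 50 mM MES-Tris pH 6.8, 150 mM NaCl, 37 °C, 10 min; moved to 4 °C, 4–5 nM [125I]-IAAP added under subdued light; 366 nm UV 10 min; P-gp band incorporation quantified after SDS-PAGE, DMSO-only as 100%.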

CYP3A4 [9] = target: T3, CYP3A4; assay: Inhibition of CYP3A4 (unknown origin) at 25 uM by fluorescence based-vivid CYP450 green screening kit based assay; type: ADME
P-gp (ABCB1) [10] = target: T1, P-gp (ABCB1); assay: Inhibition of human P-gp expressed in high five insect cell membrane vesicles by measuring the vanadate-sensitive ATPase activity of P-gp at 2.5 uM preincubated for 5 mins in the presence of sodium orthovanadate measured after 20 mins by colorimetric method
P-gp (ABCB1) [11] = target: T1, P-gp (ABCB1); assay: Displacement of [125I]-IAAP from human P-gp expressed in high five insect cell membrane vesicles at >5 uM preincubated for 10 mins followed by photocrosslinking for 10 mins by exposing under UV light for 10 mins by SDS-PAGE based method; settings: probe [125I]-IAAP, read-out: Imax
Procedure, shortened: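 Membrane vesicles (65–75 μg protein/100 μL) incubated with compound (0–5 or 0–10 μM) in 50 mM MES-Tris pH 6.8, 150 mM NaCl, 37 °C 10 min, then moved to 4 °C. 4–5 nM [125I]-IAAP (2200 Ci/mmol) added under subdued light, cross-linked at 366 nm UV 10 min. P-gp band incorporation quantified after SDS-PAGE, DMSO-only sample = 100%.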

P-gp (ABCB1) [12] = target: T1, P-gp (ABCB1); assay: Inhibition of human P-gp expressed in high five insect cell membrane vesicles by measuring the vanadate-sensitive ATPase activity of P-gp at 0.5 uM preincubated for 5 mins in the presence of sodium orthovanadate measured after 20 mins by colorimetric method

SMILES	viability at 72 h, 10 µM [1]	activity at 20 min, 0.05 µM (P-gp (ABCB1) [2])	activity at 20 min, 0.5 µM (P-gp (ABCB1) [3])	pIC50 (Cytochrome P450 3A4)	activity at 20 min, 2.5 µM (P-gp (ABCB1) [4])	fold change (FC) (HEK293)	viability at 72 h, 10 µM [5]	fold change (FC) [6]	inhibition at 50 µM (CYP3A4 [7])	pIC50 [8]	inhibition (INH) ([8]; human, 10 min)	inhibition at 25 µM (CYP3A4 [9])	inhibition at 20 min, 2.5 µM (P-gp (ABCB1) [10])	Emax at 10 min (P-gp (ABCB1) [11])	inhibition at 20 min, 0.5 µM (P-gp (ABCB1) [12])
COc1cc(C(=O)N[C@H](c2nc(C(=O)Nc3ccccc3C(=O)c3ccccc3)cs2)C(C)C)cc(OC)c1OC	> 80%	54%	83%	5.08	88%	1	> 80%	0.6							
COc1cc(C(=O)N[C@H](c2nc(C(=O)NC3CCC(F)(F)CC3)cs2)C(C)C)cc(OC)c1OC	> 80%					0.6	> 80%	0.6	28.7%	7.00	Dose-dependent effect	9.32%	33.9%	90%	30.7%
